{"source": "ChEMBL document CHEMBL4304756", "about": "“Second-Generation Tryptamine Derivatives Potently Sensitize Colistin Resistant Bacteria to Colistin” (ACS Med Chem Lett, 2019)", "key": {"[1]": {"test_system": "Klebsiella pneumoniae", "test": "Potentiation of colistin-induced antibacterial activity against Klebsiella pneumoniae 2210291 harbouring mcr-1 gene assessed as reduction in colistin MIC at 5 uM incubated for 16 hrs by broth microdilution method (reference value: 16 ug/ml)", "format": "functional", "settings": "Klebsiella pneumoniae, 2210291, 16 h", "summary_of_the_method": "(§1)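 For the dose-response, colistin MIC was measured against mcr-1 plasmid-bearing E. coli, K. pneumoniae and A. baumannii while the adjuvant concentration was lowered stepwise (30, 15 μM, down to 5 μM). The aim was to find where the MIC rose above the 2 μg/mL CLSI susceptibility breakpoint.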"}, "[2]": {"test_system": "Acinetobacter baumannii", "test": "Potentiation of colistin-induced antibacterial activity against Acinetobacter baumannii 4106 assessed as reduction in colistin MIC at 7.5 uM incubated for 16 hrs by broth microdilution method (reference value: 1024 ug/ml)", "format": "functional", "settings": "Acinetobacter baumannii, 4106, 16 h", "summary_of_the_method": "(§2)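 Colistin MIC was measured against chromosomally colistin-resistant strains (K. pneumoniae B9, C3; A. baumannii 4106, among four strains) with adjuvant at fixed levels from 20 μM down to 7.5 μM. Fold reduction was reported against colistin alone, with the CLSI breakpoint taken as ≤2 μg/mL.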"}, "[3]": {"test_system": "Acinetobacter baumannii", "test": "Potentiation of colistin-induced antibacterial activity against Acinetobacter baumannii 17978 harbouring mcr-1 gene assessed as reduction in colistin MIC at 5 uM incubated for 16 hrs by broth microdilution method (reference value: 16 ug/ml)", "format": "functional", "settings": "Acinetobacter baumannii, 17978, 16 h", "summary_of_the_method": "as §1"}, "[4]": {"test_system": "Escherichia coli", "test": "Potentiation of colistin-induced antibacterial activity against Escherichia coli YD626 harbouring mcr-1 gene assessed as colistin MIC at 50 uM incubated for 16 hrs by broth microdilution method (reference value: 8 ug/ml)", "format": "functional", "settings": "YD626, 16 h"}, "[5]": {"test_system": "Klebsiella pneumoniae", "test": "Potentiation of colistin-induced antibacterial activity against Klebsiella pneumoniae B9 assessed as reduction in colistin MIC at 7.5 uM incubated for 16 hrs by broth microdilution method (reference value: 512 ug/ml)", "format": "functional", "settings": "B9, 16 h"}, "[6]": {"test_system": "Klebsiella pneumoniae", "test": "Potentiation of colistin-induced antibacterial activity against Klebsiella pneumoniae 2210291 harbouring mcr-1 gene assessed as colistin MIC at 50 uM incubated for 16 hrs by broth microdilution method (reference value: 16 ug/ml)", "format": "functional", "settings": "Klebsiella pneumoniae, 2210291, 16 h"}, "[7]": {"test_system": "Acinetobacter baumannii", "test": "Potentiation of colistin-induced antibacterial activity against Acinetobacter baumannii 17978 harbouring mcr-1 gene assessed as colistin sensitization activity in presence of Tween 80 at 30 uM incubated for 16 hrs by broth microdilution method", "format": "functional, organism-based", "summary_of_the_method": "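To exclude nonspecific aggregation, colistin resensitization of A. baumannii 17978+mcr-1 was run with adjuvant at 30 μM, with and without 0.01% Tween 80.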"}, "[8]": {"test_system": "Klebsiella pneumoniae", "test": "Potentiation of colistin-induced antibacterial activity against Klebsiella pneumoniae B9 assessed as reduction in colistin MIC at 5 uM incubated for 16 hrs by broth microdilution method (reference value: 512 ug/ml)", "format": "functional", "settings": "B9, 16 h"}, "[9]": {"test_system": "Klebsiella pneumoniae", "test": "Potentiation of colistin-induced antibacterial activity against Klebsiella pneumoniae B9 assessed as reduction in colistin MIC at 10 uM incubated for 16 hrs by broth microdilution method (reference value: 512 ug/ml)", "format": "functional", "settings": "B9, 16 h", "summary_of_the_method": "as §2"}, "[10]": {"test_system": "Klebsiella pneumoniae", "test": "Potentiation of colistin-induced antibacterial activity against Klebsiella pneumoniae C3 assessed as reduction in colistin MIC at 7.5 uM incubated for 16 hrs by broth microdilution method (reference value: 512 ug/ml)", "format": "functional", "settings": "C3, 16 h", "summary_of_the_method": "as §2"}, "[11]": {"test_system": "Acinetobacter baumannii", "test": "Potentiation of colistin-induced antibacterial activity against Acinetobacter baumannii 17978 harbouring mcr-1 gene assessed as reduction in colistin MIC at 15 uM incubated for 16 hrs by broth microdilution method", "format": "functional, organism-based", "summary_of_the_method": "as §1"}, "[12]": {"test_system": "Acinetobacter baumannii", "test": "Potentiation of colistin-induced antibacterial activity against Acinetobacter baumannii 3941 assessed as reduction in colistin MIC at 15 uM incubated for 16 hrs by broth microdilution method (reference value: 512 ug/ml)", "format": "functional", "settings": "Acinetobacter baumannii, 3941, 16 h"}, "[13]": {"test_system": "Acinetobacter baumannii", "test": "Potentiation of colistin-induced antibacterial activity against Acinetobacter baumannii 4106 assessed as reduction in colistin MIC at 20 uM incubated for 16 hrs by broth microdilution method (reference value: 1024 ug/ml)", "format": "functional", "settings": "Acinetobacter baumannii, 4106, 16 h"}, "[14]": {"test_system": "Acinetobacter baumannii", "test": "Potentiation of colistin-induced antibacterial activity against Acinetobacter baumannii 3941 assessed as reduction in colistin MIC at 10 uM incubated for 16 hrs by broth microdilution method (reference value: 512 ug/ml)", "format": "functional", "settings": "Acinetobacter baumannii, 3941, 16 h"}, "[15]": {"test_system": "Acinetobacter baumannii", "test": "Potentiation of colistin-induced antibacterial activity against Acinetobacter baumannii 17978 harbouring mcr-1 gene assessed as colistin sensitization activity at 30 uM incubated for 16 hrs by broth microdilution method", "format": "functional, organism-based"}, "[16]": {"test_system": "Acinetobacter baumannii", "test": "Antivirulence activity in Acinetobacter baumannii 4106 infected Galleria mellonella larvae model assessed as survival rate at 50 mg/kg measured at 24 hrs interval over 4 days", "format": "functional", "summary_of_the_method": "(§3)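 A. baumannii 4106 was given to Galleria mellonella larvae at 6 × 10^5 CFU, the lethal inoculum found by dose escalation. Larvae were treated with colistin 50 mg/kg, adjuvant 50 mg/kg, colistin plus adjuvant (50 mg/kg each), or tigecycline 100 mg/kg as positive control. Survival was scored out to day 4.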"}, "[17]": {"test_system": "Acinetobacter baumannii", "test": "Antivirulence activity in Acinetobacter baumannii 4106 infected Galleria mellonella larvae model assessed as survival rate in presence of colistin at 50 mg/kg measured at 24 hrs interval over 4 days (reference value: 7 %)", "format": "functional", "summary_of_the_method": "as §3"}, "[18]": {"test": "Cytotoxicity against mouse 4T1 cells assessed as reduction in cell viability in presence of 1 ug/ml colistin incubated for 18 hrs by MTT assay", "format": "cell-based", "summary_of_the_method": "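4T1 mouse mammary tumor cells exposed to compound for 18 h, alone or together with colistin at 1 μg/mL. Medium then aspirated and replaced with 0.5 mg/mL MTT in culture medium for colorimetric viability read-out. CT50 taken as the concentration giving 50% cell viability.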"}, "[19]": {"test_system": "Acinetobacter baumannii", "test": "Potentiation of colistin-induced antibacterial activity against Acinetobacter baumannii 3941 assessed as reduction in colistin MIC at 7.5 uM incubated for 16 hrs by broth microdilution method (reference value: 512 ug/ml)", "format": "functional", "settings": "Acinetobacter baumannii, 3941, 16 h"}, "[20]": {"test_system": "Acinetobacter baumannii", "test": "Potentiation of colistin-induced antibacterial activity against Acinetobacter baumannii 17978 assessed as colistin MIC at 50 uM incubated for 16 hrs by broth microdilution method (reference value: 2 ug/ml)", "format": "functional", "settings": "Acinetobacter baumannii, 17978, 16 h"}, "[21]": {"test_system": "Klebsiella pneumoniae", "test": "Potentiation of colistin-induced antibacterial activity against Klebsiella pneumoniae C3 assessed as reduction in colistin MIC at 10 uM incubated for 16 hrs by broth microdilution method (reference value: 512 ug/ml)", "format": "functional", "settings": "C3, 16 h"}, "[22]": {"test_system": "Klebsiella pneumoniae", "test": "Potentiation of colistin-induced antibacterial activity against Klebsiella pneumoniae 2210291 assessed as colistin MIC at 50 uM incubated for 16 hrs by broth microdilution method (reference value: 1 ug/ml)", "format": "functional", "settings": "Klebsiella pneumoniae, 2210291, 16 h"}, "[23]": {"test_system": "Escherichia coli", "test": "Potentiation of colistin-induced antibacterial activity against Escherichia coli YD626 assessed as colistin MIC at 50 uM incubated for 16 hrs by broth microdilution method (reference value: 1 ug/ml)", "format": "functional", "settings": "YD626, 16 h"}, "[24]": {"test_system": "Acinetobacter baumannii", "test": "Potentiation of colistin-induced antibacterial activity against Acinetobacter baumannii 17978 harbouring mcr-1 gene assessed as colistin MIC at 50 uM incubated for 16 hrs by broth microdilution method (reference value: 16 ug/ml)", "format": "functional", "settings": "Acinetobacter baumannii, 17978, 16 h"}, "[25]": {"test_system": "Escherichia coli", "test": "Potentiation of colistin-induced antibacterial activity against Escherichia coli YD626 harbouring mcr-1 gene assessed as reduction in colistin MIC at 5 uM incubated for 16 hrs by broth microdilution method (reference value: 8 ug/ml)", "format": "functional", "settings": "YD626, 16 h", "summary_of_the_method": "as §1"}}, "note": "Calls of active or inactive are those of the source. No cut-off for these calls is given here.", "data": [{"smiles": "O=C(NCCc1c[nH]c2ccc(Br)cc12)Nc1cc(Cl)c(Br)c(Cl)c1", "values": [{"measurement": "MIC", "setting": "[1]", "result": 2, "unit": "µg/mL"}, {"measurement": "MIC", "setting": "[2]", "result": 1, "unit": "µg/mL"}, {"measurement": "MIC", "setting": "[3]", "result": 1, "unit": "µg/mL"}, {"measurement": "MIC", "setting": "[4]", "result": 1, "unit": "µg/mL"}, {"measurement": "MIC", "setting": "[5]", "result": "≤ 0.25", "unit": "µg/mL"}, {"measurement": "MIC", "setting": "[6]", "result": 0.5, "unit": "µg/mL"}, {"measurement": "Activity", "setting": "[7]", "result": "Active"}, {"measurement": "MIC", "setting": "[8]", "result": 0.5, "unit": "µg/mL"}, {"measurement": "MIC", "setting": "[9]", "result": "≤ 0.25", "unit": "µg/mL"}, {"measurement": "MIC", "setting": "[10]", "result": 2, "unit": "µg/mL"}, {"measurement": "Activity", "setting": "[11]", "result": "Active"}, {"measurement": "MIC", "setting": "[12]", "result": 4, "unit": "µg/mL"}, {"measurement": "MIC", "setting": "[13]", "result": "≤ 0.5", "unit": "µg/mL"}, {"measurement": "MIC", "setting": "[14]", "result": 4, "unit": "µg/mL"}, {"measurement": "Activity", "setting": "[15]", "result": "Active"}, {"measurement": "Activity", "setting": "[16]", "result": 0, "unit": "%"}, {"measurement": "Activity", "setting": "[17]", "result": 47, "unit": "%"}, {"measurement": "CC50 at 18 h", "setting": "[18]", "result": 64.9, "unit": "µM"}, {"measurement": "MIC", "setting": "[19]", "result": 16, "unit": "µg/mL"}, {"measurement": "MIC", "setting": "[20]", "result": 0.5, "unit": "µg/mL"}, {"measurement": "MIC", "setting": "[21]", "result": 1, "unit": "µg/mL"}, {"measurement": "MIC", "setting": "[22]", "result": 0.5, "unit": "µg/mL"}, {"measurement": "MIC", "setting": "[23]", "result": 0.25, "unit": "µg/mL"}, {"measurement": "MIC", "setting": "[24]", "result": 0.5, "unit": "µg/mL"}, {"measurement": "MIC", "setting": "[25]", "result": 1, "unit": "µg/mL"}]}]}
